# Bioassay records: PubChem BioAssay, several laboratories
# Mcl1 Noxa PPI – Mcl-1/Noxa binding inhibitors, primary screen, biochemical, TR-FRET, 1536-well; 220,000 compounds, 1.5% hits; TR-FRET Mcl-1/Noxa peptide binding, 2 h; inhibition, % at 21.7 µM; AID 1022, 2008; Induced myeloid leukemia cell differentiation protein Mcl-1 (Homo sapiens), Q07820;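 active means compounds that cut the protein-peptide binding signal by more than 50% relative to plate controls in a single-dose test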;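 further: His-tagged Mcl-1 with rhodamine Noxa BH3 peptide and terbium anti-His antibody; 0% = Mcl-1 plus Noxa peptide wells and 100% = peptide-only wells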
# Target sequence (Q07820 whole entry, looked up): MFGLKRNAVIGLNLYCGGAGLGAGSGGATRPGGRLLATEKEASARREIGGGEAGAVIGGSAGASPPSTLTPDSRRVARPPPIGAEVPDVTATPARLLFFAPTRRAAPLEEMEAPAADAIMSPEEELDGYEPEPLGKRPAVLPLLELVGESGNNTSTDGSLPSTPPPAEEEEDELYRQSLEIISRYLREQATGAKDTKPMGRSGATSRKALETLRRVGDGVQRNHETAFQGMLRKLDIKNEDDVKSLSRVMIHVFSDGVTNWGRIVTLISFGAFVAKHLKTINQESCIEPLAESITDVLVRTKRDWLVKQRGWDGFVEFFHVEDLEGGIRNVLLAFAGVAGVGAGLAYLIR
# Pemphigus Ab inh – inhibitors of pemphigus antibody binding to DSG3, primary screen, biochemical, bead-based, flow cytometry, scFv-GFP. Desmoglein-3 (Homo sapiens), P32926. AID 588358, 2011. 310,000 compounds, 0.48% hits. binding (percent of control), % at 10 µM. DSG3-coupled beads, scFv-anti-DSG3-GFP binding; stronger effect = lower value;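 active means binding more than 3 SD below its plate's average and above zero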
# T cell HTS – modulators of CD8 T cell-vesicle binding, primary screen, mouse 2C CD8+ T cells, flow cytometry; 330,000 compounds, 0.068% hits; AID 2052, 2009; response (vesicle binding), % at 7 µM; 2C CD8+ T cell-vesicle binding; stronger effect = lower value;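 active means response, share of CD8 T cells binding vesicles, and their 90th percentile fluorescence all below set limits, cut at about 80% in these data, passing the limit was not always enough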;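 further: values below 100% mean blocked vesicle binding to the CD8+ T cells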
#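 incubation = binding step 1.5 h, 37 °C, antibody labelling 20 min, ice | test system = 2C mouse CD8+ T cells | read-out basis = percent CD8+ FL2 mean versus row control | controls = Peptide-free naked vesicles (low) and QL9 vesicles with 0.7% DMSO vehicle (high) | detection = flow cytometry of vesicle-bound cells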
# MCL1 BIM primary – inhibitors of MCL1 binding to BIM-BH3, primary screen, biochemical, fluorescence polarization; Induced myeloid leukemia cell differentiation protein Mcl-1 (Homo sapiens), Q07820; GST-MCL1 / FITC-Bim-BH3 fluorescence polarization; inhibition, % at 10.9 µM; 320,000 compounds, 0.68% hits; AID 2057, 2009;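 active means inhibition above the mean inhibition of all tested compounds plus 3 SD, set per campaign, cut at about 40% in these data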;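 further: 0% = DMSO wells and 100% = unlabeled Bim-BH3 peptide control; higher means more loss of mP so more displacement of Bim peptide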
# Mcl1 Bid PPI – Mcl-1/Bid binding inhibitors, primary screen, biochemical, TR-FRET, 1536-well. TR-FRET Mcl-1/Bid-Dy647 peptide binding. inhibition, % at 21.7 µM. 220,000 compounds, 0.97% hits. AID 1021, 2008;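 active means compounds that cut the binding signal by more than half at the single screening dose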;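 further: His-tagged Mcl-1 with europium anti-His antibody binding Bid BH3 peptide; 0% = Mcl-1 plus peptide wells and 100% = peptide-only wells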
# Bim-Mcl-1 – inhibitors of Bim peptide binding to Mcl-1, primary screen, biochemical, bead-based flow cytometry, multiplex | AID 1009, 2008 | 190,000 compounds, 0.1% hits | Bim peptide-Mcl-1 binding | inhibition, % at 10 µM | Induced myeloid leukemia cell differentiation protein Mcl-1 (Homo sapiens), Q07820; in the data active means inhibition above about 40%;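 further: 0% = no compound tracer wells and 100% = peptide blocker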
# BCLXL inh confirm – Bcl-xL inhibitors blocking Bim BH3 binding, confirmation, counter-screen for MCL1 inhibitor project, biochemical, fluorescence polarization; AID 2166, 2009; GST-Bcl-xL / FITC-Bim BH3 peptide FP binding; inhibition, % at 10.9 µM; shares compounds with MCL1 BIM primary; 1,700 compounds, 54% hits;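 active means inhibition above a cutoff equal to the mean inhibition of all tested compounds plus 3 SD, cut at about 30% in these data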;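 further: 0% = DMSO wells and 100% = unlabeled Bim BH3 control peptide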
# Target sequence (Q07817 whole entry, looked up): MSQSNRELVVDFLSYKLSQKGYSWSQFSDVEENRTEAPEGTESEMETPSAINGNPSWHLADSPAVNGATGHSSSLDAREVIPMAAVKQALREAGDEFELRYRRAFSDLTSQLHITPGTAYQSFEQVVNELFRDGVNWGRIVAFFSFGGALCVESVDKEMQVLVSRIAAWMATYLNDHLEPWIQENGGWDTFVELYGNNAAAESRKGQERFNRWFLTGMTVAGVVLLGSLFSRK
# MCL1 BIM confirm – inhibitors of MCL1 binding to BIM-BH3, confirmation, biochemical, fluorescence polarization, triplicate; shares compounds with MCL1 BIM primary; GST-MCL1 / FITC-Bim-BH3 fluorescence polarization; inhibition, % at 10.9 µM; 1,700 compounds, 61% hits;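 active means inhibition above the average of all tested compounds plus 3 SD, cut at about 40% in these data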;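 further: 0% = DMSO wells and 100% = unlabeled Bim-BH3 control peptide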
# * marks the source's active call; other numbers are inactive results; i = inactive; nt = no result shown. Only some compounds are listed: those with a hit (about 2.3% of all), similar ones and a draw of the others.
SMILES,Mcl1 Noxa PPI,Pemphigus Ab inh,T cell HTS,MCL1 BIM primary,Mcl1 Bid PPI,Bim-Mcl-1,others
COc1ccc(OCC(=O)N2CCN(Cc3ccc(SC)cc3)CC2)cc1,17,104,201,-4,-1,-2,
COc1ccc(N2C(=O)/C(=C/C=C/c3ccccc3[N+](=O)[O-])C(=O)NC2=S)cc1,89*,nt,nt,nt,83*,-1,
FC(F)(F)c1ccc(CNCCc2ccc3c(c2)OCO3)cc1,nt,83*,275,4,nt,nt,
Cc1cc(O)c2c(c1)C(=O)C13C(=C2O)C(=O)[C@H]2[C@@H](O)[C@@H]1[C@H]1[C@H](O)[C@@H]3C(=O)C3=C(O)c4c(O)cc(C)cc4C(=O)C312 (some centres not stated),nt,nt,232,10,nt,nt,
COc1cc2c(c(OC)c1OC)-c1ccc(SC)c(=O)cc1C(N)CC2 (configuration not stated),nt,120,nt,nt,nt,nt,
C=Cc1ccc(Cn2c(C(=O)O)c(C=O)c3ccccc32)cc1,20,107,432,10,-20,-1,
CC[N+](CC)(CC)CC,-8,118,569,50*,-49,nt,BCLXL inh confirm=13;MCL1 BIM confirm=2
O=c1[nH]c(=S)[nH]c(O)c1N=Nc1ccc(SC(F)F)cc1,47,97,132,-3,-25,nt,
CN1C(=O)c2ccccc2Sc2ccc(C(=O)N3CCC4(CC3)OCCO4)cc21,16,103,205,4,-4,0,
O=C1C=Cc2ccccc2C1=O,73*,nt,227,16,7,1,
COc1cc2c(c(OC)c1OC)-c1ccc(OC)c(=O)cc1C(N)CC2 (configuration not stated),nt,93,nt,nt,nt,nt,
Cc1ccc(S(=O)(=O)N2CN3CCN(C3)C2)cc1,11,nt,297,5,79*,-4,
Cc1ccc(/C=C2/Sc3ccc(C(=O)N4CCC5(CC4)OCCO5)cc3NC2=O)cc1,nt,116,700,125*,nt,nt,BCLXL inh confirm=108*;MCL1 BIM confirm=131*
O=C(c1ccncc1)C12CN3CN(CN(C3)C1)C2,-20,98,273,9,0,1,
Cc1cc(/C=C2\C(=O)NC(=O)N(Cc3ccccc3)C2=O)c(C)n1C1CC1,-17,81,84,67*,-47,4,BCLXL inh confirm=19;MCL1 BIM confirm=17
CN1C(=O)/C(=C/c2cccn2-c2ccc3ccccc3c2)C(=O)NC1=S,2,79,172,23,-21,0,
Cc1cnc(-n2c(=S)[nH]c3ccccc3c2=O)s1,nt,95,352,0,nt,nt,
CC(=O)C1C2c3ccccc3OC1(C)N=c1s/c(=C/c3cnn(C)c3)c(=O)n12 (configuration not stated),-8,105,118,1,1,-2,
Cc1cc2c(cc1C)NP(=S)(c1ccccc1)N2,nt,98,nt,nt,nt,nt,
CCCCCCn1c(O)c(/C=N/N2CCCCCC2)c(=O)[nH]c1=O,-10,nt,599,-1,-24,nt,
O=C1NC(=O)N(c2cccc(Cl)c2)C(=O)/C1=C\c1ccc(Sc2nc3ccccc3[nH]2)o1,52*,94,136,181*,-6,-1,BCLXL inh confirm=25;MCL1 BIM confirm=41*
CC(C)c1ccc(NC(=O)CSc2nnc(OC(=O)N(C)C)n2C2CC2)cc1,nt,121,199,-2,nt,nt,
COc1ccc(/C=C2/C(=O)NC(=O)N(c3ccccc3)C2=O)cc1CN1C(=O)c2ccccc2C1=O,-12,91,92,-11,-149,nt,
CC(C)(C)C(O)C(Oc1ccc(Cl)cc1)n1cncn1 (configuration not stated),2,98,454,8,76*,-2,
COc1ccc(OCC(=O)N2CCN(C(C)C)CC2)cc1,6,99,502,3,53*,-1,
SMILES,Mcl1 Noxa PPI,Pemphigus Ab inh,T cell HTS,MCL1 BIM primary,Mcl1 Bid PPI,Bim-Mcl-1,others
O=C(O)c1cccc(N=Nc2c(O)[nH]c(=O)[nH]c2=O)c1,10,99,47*,-7,-4,nt,
Cc1ccccc1NC(=O)c1cc(-c2ccccc2)n(CCCN2CCOCC2)c1C,4,105,750,4,63*,nt,
CN(C)c1ccc(NC(=O)CN2C(=O)CN=C(c3ccccc3)c3cc(Cl)ccc32)cc1,78*,101,413,-5,2,-3,
COc1cc(/C=C/[N+](=O)[O-])ccc1O,51*,100,384,9,-25,-4,
c1ccc(-c2ccc(-c3n(-c4ccccn4)c4ccccc4[n+]3-c3ccccn3)cc2)cc1,87*,98,nt,nt,16,-1,
CC(C)C[C@H]1C(=O)N2CCCC2[C@]2(O)O[C@](NC(=O)[C@@H]3C=C4c5cccc6[nH]cc(c56)CC4N(C)C3)(C(C)C)C(=O)N12 (some centres not stated),17,92,407,194*,-6,1,
C=CCN1CCc2cccc3c2[C@H]1Cc1ccc(O)c(O)c1-3,nt,115,217,43*,nt,nt,BCLXL inh confirm=33*;MCL1 BIM confirm=67*
O=S1c2ccccc2-c2ccccc21,nt,105,nt,nt,nt,nt,
COC(=O)C1=Nc2ccccc2/C1=C\c1c(O)n(-c2ccc(OC)cc2)c(=O)[nH]c1=O,53*,97,779,-6,-27,1,
O=c1c2ccccc2nc(-c2ccco2)n1-c1cccnc1,97*,104,203,3,-20,-6,
CCC1=Nc2cc(C(=O)N3CCC4(CC3)OCCO4)ccc2Sc2ccc(Br)cc21,nt,115,125,-1,nt,nt,
COc1ccccc1/C=C1\C(=O)NC(=S)N(c2ccccc2)C1=O,nt,99,125,14,nt,nt,
O=C1NC(=O)N(c2ccccc2F)C(=O)/C1=C/c1ccc(Sc2nc3ccccc3[nH]2)o1,66*,131,532,59*,31,12,BCLXL inh confirm=41*;MCL1 BIM confirm=66*
O=c1[nH]c(=S)[nH]c(O)c1N=Nc1ccc(S(=O)(=O)N2CCc3ccccc32)cc1,56*,88,308,16,-35,-5,
COc1cccc(-n2c(/C=C/c3ccc(O)c(O)c3)nc3ccccc3c2=O)c1,56*,104,103,11,-6,-1,
